Test results published in publication PMC2859510 (The Journal of Biological Chemistry, 2010).
“Also recorded” adds a separate entry of the source. Where no end group is shown, it is not given here.

Key:
GST-NEMO-(2–200) = GST-NEMO-(2–200) (UniProt Q9Y6K9); experiment: AlphaScreen or HTRF
IL-1β-stimulated RASF = experiment: IL-1β-induced IL-6 production in RASF; assay type: cell-based, patients with rheumatoid arthritis; conditions: pretreated 2 h, 1 ng/ml IL-1β 18 h, 1% serum, IKK-2 11-mer
How it was run: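 Fibroblasts were grown in high-glucose DMEM with 15% defined bovine serum and 50 μg/ml gentamicin. They were seeded at 1.5 × 10^4 cells/well, attached overnight, then moved to DMEM with 1% serum. Cells got rising peptide doses for 2 h, then 1 ng/ml IL-1β for 18 h. Secreted IL-6 was read by MSD, IC50 fitted, and viability checked by Alamar Blue. Data are % of stimulated cells, mean ± S.D. of ≥3 determinations.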

IKK-2 (Ser^181); IκBα = assay type: cell-based, patients with rheumatoid arthritis; conditions: RASF, peptide 1 h before 1 ng/ml IL-1β 10 min; IKK-2 11-mer
How it was run: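 Rheumatoid arthritis synovial fibroblasts were exposed to peptide for 1 h, then to 1 ng/ml IL-1β for 10 min. The same lysates also served the kinase assay. Proteins were separated by SDS-PAGE and transferred to PVDF. Membranes were probed 2 h at 25 °C with anti-phospho-IKK-1(Ser180)/IKK-2(Ser181) or anti-IκBα, then with secondary Ab for 1 h. Bands were read by infrared imaging.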

NEMO-IKK-2 complex = experiment: Immunoprecipitation of the IKK complex with anti-NEMO from RASF; assay type: cell-based, patients with rheumatoid arthritis; conditions: 150 μM WT or mutant peptide, 30 min, then 1 ng/ml IL-1β 10 min; IKK-2 11-mer
How it was run: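 Fibroblasts were given 150 μM WT or mutant peptide for 30 min, then 1 ng/ml IL-1β for 10 min at 37 °C. Cells were lysed in 20 mM Tris pH 7.6, 150 mM NaCl, 0.5% NP-40, PMSF, protease and phosphatase inhibitors. From 50 μg lysate, the complex was pulled down with anti-NEMO mAb for 1 h, then Protein A beads for 1 h. Precipitates and inputs were blotted under reducing SDS-PAGE and read by infrared imaging. Runs were repeated 2–4 times.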

unstimulated RASF = experiment: Basal IL-6 production in RASF; assay type: cell-based, patients with rheumatoid arthritis; conditions: pretreated 2 h, vehicle 18 h, IKK-2 11-mer
How it was run: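 Commercial RASF were seeded at 1.5 × 10^4 cells/well in high-glucose DMEM with 15% defined bovine serum and 50 μg/ml gentamicin, attached overnight, then switched to DMEM with 1% serum. Cells were pretreated 2 h with increasing test compound concentrations, then given vehicle for 18 h. Secreted IL-6 was measured by MSD; cytotoxicity by Alamar Blue. Expressed as % of untreated cells; mean ± S.D., ≥3 determinations.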

unstimulated PBMC = experiment: Basal TNF-α and IL-6 production in PBMC; assay type: cell-based, human; conditions: pretreated 2 h, vehicle 18 h, IKK-2 11-mer
How it was run: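 Human PBMC from heparinized healthy-donor blood were isolated by Ficoll, plated at 2.5 × 10^5 cells/well in DMEM with 5% endotoxin-free FBS and penicillin/streptomycin. Cells were pretreated 2 h with increasing test compound concentrations, then given vehicle for 18 h (1% DMSO final). TNF-α and IL-6 were measured by MSD; cytotoxicity by Alamar Blue. Expressed as % of untreated cells; mean ± S.D., ≥3 determinations.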

[1] = molecular target: GST-NEMO-(2–200) and IKK-2-FLAG (Homo sapiens, UniProt Q9Y6K9); experiment: Alphascreen binding assay, recombinant NEMO and IKK-2; conditions: pH 7.4, read-out: inhibition of NEMO-IKK-2 interaction at 100 μM, Alphascreen
Chain of GST-NEMO-(2–200) and IKK-2-FLAG (Q9Y6K9 2-200): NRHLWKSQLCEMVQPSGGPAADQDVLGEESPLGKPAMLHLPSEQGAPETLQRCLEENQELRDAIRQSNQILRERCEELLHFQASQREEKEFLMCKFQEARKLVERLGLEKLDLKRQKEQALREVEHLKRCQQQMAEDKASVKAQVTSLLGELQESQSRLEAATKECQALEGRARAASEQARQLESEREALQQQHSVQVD
How it was run: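 GST-NEMO-(2–200) (2 nM) and C-terminal FLAG-tagged full-length IKK-2 (2 nM) were incubated 30 min at room temperature in buffer containing 50 mM HEPES pH 7.4, 0.01% BSA, 0.0005% Tween 20 and 1 mM DTT. Unlabeled competitor peptides were titrated in for 30 min. Glutathione donor and anti-FLAG acceptor beads were added, overnight at room temperature, then Alphascreen read. Mean ± S.E. of four independent experiments.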

NEMO-IKK-2 interactions = experiment: In situ proximity ligation assay, NEMO-IKK-2 interactions in RASF; assay type: cell-based, patients with rheumatoid arthritis; conditions: data not shown
How it was run: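 RASF on culture slides (2.5 × 10^4 cells/well, DMEM 10% FBS, overnight 37 °C) were moved to serum-free DMEM with 1% DMSO or test compound for 30 min. Cells were fixed (4% paraformaldehyde), permeabilized (0.1% Triton X-100), and blocked. They were then incubated overnight at 4 °C with anti-NEMO plus anti-IKK-2 Abs, then with oligonucleotide-linked probes (1 h, 37 °C), followed by ligation and amplification. Counterstained with Hoechst and imaged at ×20; signals/cell averaged per image.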

NF-κB reporter gene [2] = conditions: cited from earlier work
[3] = test system: bovine nasal cartilage explant cultures; assay type: cell-based; conditions: data not shown
NF-κB reporter gene [4] = conditions: proinflammatory stimuli (TNF-α); cited from earlier work
IRAK-1, TAK-1, IκBα, p65 = experiment: NF-κB signaling intermediates in IL-1β-stimulated RASF; assay type: cell-based, patients with rheumatoid arthritis; conditions: then 1 ng/ml IL-1β 10 min; for IRAK-1 fate (disappearance of band) / TAK-1 phosphorylation: 30 min
How it was run: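 Fibroblasts were given peptide for 30 min, then 1 ng/ml IL-1β for 10 min at 37 °C. Lysis used Tris pH 7.6 / NaCl / 0.5% NP-40 buffer with protease and phosphatase inhibitors, with protein measured by Bradford. Blots were run by SDS-PAGE and PVDF transfer, with primary Abs 2 h at 25 °C (anti-IRAK-1, anti-phospho-TAK-1, anti-p65) and secondary Ab 1 h. Tubulin served as loading control.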

LPS-stimulated PBMC = experiment: LPS-induced TNF-α and IL-6 production in PBMC; assay type: cell-based, human; conditions: pretreated 2 h, 10 ng/ml LPS 18 h, IKK-2 11-mer, Fig. 1A/data not shown
How it was run: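 PBMC were Ficoll-isolated from heparinized healthy-donor blood and kept in DMEM with 5% endotoxin-free FBS and pen/strep. They were plated at 2.5 × 10^5 cells/well and given rising peptide doses for 2 h. Then 10 ng/ml LPS or vehicle was added for 18 h, at 1% DMSO final. TNF-α and IL-6 were read by MSD, IC50 fitted, and viability checked by Alamar Blue. Data are % of LPS-stimulated cells, mean ± S.D.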

NEMO-(2-200) = NEMO-(2-200) (UniProt Q9Y6K9); experiment: fluorescence polarisation
Chain of NEMO-(2-200) (Q9Y6K9 2-200): as above

[5] = molecular target: GST-NEMO-(2–200) and biotinylated IKK-1/2 chimeric 44-mer peptide (Homo sapiens, UniProt Q9Y6K9); experiment: Time-resolved FRET binding assay
Chain of GST-NEMO-(2–200) and biotinylated IKK-1/2 chimeric 44-mer peptide (Q9Y6K9 2-200, change not shown): as the sequence (Q9Y6K9 2-200) above

IKK complex = experiment: Native PAGE / Western blot: release of IKK-2 from an IKK complex in RASF; assay type: cell-based, patients with rheumatoid arthritis; conditions: 30 min peptide, then IL-1β 10 min, IKK-2 11-mer

Chain of GST-NEMO-(2–200) (Q9Y6K9 2-200): as above

Row | Substance | IC50 (GST-NEMO-(2–200)) [µM] | IKK-2 phosphorylation at Ser^181 (IKK-2 (Ser^181); IκBα) | IκBα degradation (IKK-2 (Ser^181); IκBα) | basal IL-6 production, RASF (unstimulated RASF) | basal cytokine production (TNF-α and IL-6), PBMC (unstimulated PBMC) | cytokine-induced release of glycosaminoglycans [3] | IRAK-1 fate (disappearance of band) (IRAK-1, TAK-1, IκBα, p65) | TAK-1 phosphorylation (IRAK-1, TAK-1, IκBα, p65) | IκBα degradation (30 min pretreatment) (IRAK-1, TAK-1, IκBα, p65) | further results
1 | DRQIKIWFQNRRMKWKKTALDWSWLQTE [WT NBD peptides] | – | inhibited | inhibited | neither WT nor mutant NBD peptides had an inhibitory effect; also recorded: slight increase in basal cytokine production | neither WT nor mutant NBD peptides had an inhibitory effect; also recorded: slight increase in basal cytokine production | inhibited | no effect | no effect | inhibited IκBα degradation in a concentration-dependent manner | IL-1β-induced IL-6 production (IL-1β-stimulated RASF): completely blocked; relative concentration of IKK-2 in the immunoprecipitated complex (NEMO-IKK-2 complex): no significant effect; inhibition at 100 µM [1]: 40%; NEMO-IKK-2 interactions (PLA), unstimulated (NEMO-IKK-2 interactions): inhibited NEMO-IKK-2 interactions in unstimulated cells; NF-κB reporter gene activity, basal (NF-κB reporter gene [2]): did not inhibit basal reporter gene activity; NF-κB reporter gene activity, stimulated (NF-κB reporter gene [4]): inhibited NF-κB reporter gene activity; LPS-induced production of IL-6 (LPS-stimulated PBMC): completely blocked
2 | PAKKSEELVAEAHNLCTLLENAIQDTVREQDQSFTALDWSWLQTE [IKK-2 45-mer] | – | – | – | – | – | – | – | – | – | IC50 [5]: 1 to 7 nM
3 | TALDASALQTE [mutant NBD peptides] | – | WT but not mutant NBD peptides inhibited | WT but not mutant NBD peptides inhibited | neither WT nor mutant NBD peptides had an inhibitory effect | neither WT nor mutant NBD peptides had an inhibitory effect | WT but not mutant NBD peptides inhibited | failed | failed | failed to protect IκBα from degradation | release of IKK-2 from IKK complex, IL-1β-treated (IKK complex): WT but not mutant NBD peptides led to the appearance of an IKK-2 band distinct from the complex; also recorded: WT but not mutant NBD peptides resulted in the release of IKK-2

More lines, main results first:

Row | IC50 (GST-NEMO-(2–200)) [µM] | Substance | IKK-2 phosphorylation at Ser^181 (IKK-2 (Ser^181); IκBα) | IκBα degradation (IKK-2 (Ser^181); IκBα) | basal IL-6 production, RASF (unstimulated RASF) | basal cytokine production (TNF-α and IL-6), PBMC (unstimulated PBMC) | cytokine-induced release of glycosaminoglycans [3] | IRAK-1 fate (disappearance of band) (IRAK-1, TAK-1, IκBα, p65) | TAK-1 phosphorylation (IRAK-1, TAK-1, IκBα, p65) | IκBα degradation (30 min pretreatment) (IRAK-1, TAK-1, IκBα, p65) | further results
4 | > 100 | Antennapedia homeodomain-conjugated IKK-2 11-mer NBD peptide (WT) | – | – | – | – | – | – | – | – | percent inhibition at 100 μM (GST-NEMO-(2–200)): 40%
5 | > 1 | IKK-2 45-mer mutant (W739A and W741A) (peptide) | – | – | – | – | – | – | – | – | IC50 (NEMO-(2-200)): > 1000 nM
